Data taken from ChEMBL document CHEMBL3124822, “Discovery of a rapidly metabolized, long-acting β(2) adrenergic receptor agonist with a short onset time incorporating a sulfone group suitable for once-daily dosing” (J Med Chem, 2014).

Legend:
[1] = Plasma clearance in Han Wistar rat at 0.25 mg/kg, iv up to 7 hrs by LC-MS/MS analysis; type: ADME, organism-based; set-up: dose 0.25 mg/kg, route intravenous
How it was run: (§1)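 Han Wistar rats dosed 0.25 mg/kg intravenously; plasma sampled at various times up to 7 h postdose. Clearance expressed as percentage of liver blood flow.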

[2] = target: Beta-3 adrenergic receptor (Homo sapiens, UniProt P13945); experiment: Agonist activity at human beta3 adrenoceptor transfected in CHO cells assessed as cyclic AMP accumulation after 45 mins by fluorescence polarization assay; type: cell-based
Chain of Beta-3 adrenergic receptor (P13945 whole entry): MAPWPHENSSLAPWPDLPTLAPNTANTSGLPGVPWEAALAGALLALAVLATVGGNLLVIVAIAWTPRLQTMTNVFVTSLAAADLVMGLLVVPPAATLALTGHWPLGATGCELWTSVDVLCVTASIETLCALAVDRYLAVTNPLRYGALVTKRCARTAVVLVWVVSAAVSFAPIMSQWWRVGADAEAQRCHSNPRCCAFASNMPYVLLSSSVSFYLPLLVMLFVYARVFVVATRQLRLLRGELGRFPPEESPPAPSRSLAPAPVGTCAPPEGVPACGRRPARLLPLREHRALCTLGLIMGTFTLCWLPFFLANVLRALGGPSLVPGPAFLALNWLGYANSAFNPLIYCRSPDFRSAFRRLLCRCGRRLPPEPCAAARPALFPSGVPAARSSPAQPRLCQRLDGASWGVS

[3] = target: Beta-2 adrenergic receptor (Homo sapiens, UniProt P07550); experiment: Agonist activity at human beta2 adrenoceptor transfected in CHO cells assessed as cyclic AMP accumulation after 45 mins by fluorescence polarization assay; type: functional, cell-based
Chain of Beta-2 adrenergic receptor (P07550 whole entry): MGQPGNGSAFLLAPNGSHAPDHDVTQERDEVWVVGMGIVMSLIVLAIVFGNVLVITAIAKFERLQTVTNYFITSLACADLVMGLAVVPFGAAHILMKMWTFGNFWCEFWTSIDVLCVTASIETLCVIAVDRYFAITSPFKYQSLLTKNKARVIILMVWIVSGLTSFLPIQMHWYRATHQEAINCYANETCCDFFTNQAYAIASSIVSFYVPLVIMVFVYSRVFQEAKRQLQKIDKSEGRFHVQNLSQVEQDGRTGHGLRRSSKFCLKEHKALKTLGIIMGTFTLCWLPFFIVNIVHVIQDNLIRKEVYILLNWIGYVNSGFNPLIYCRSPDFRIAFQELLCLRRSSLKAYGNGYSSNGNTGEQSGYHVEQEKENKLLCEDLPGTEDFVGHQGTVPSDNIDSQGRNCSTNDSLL

[4] = tested on: L5178Y; experiment: Genotoxicity against mouse L5178Y cells in presence of rat liver metabolic activation system; type: toxicity, cell-based
How it was run: (§2)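 Acetate and 4-biphenylsulfonate salts screened in Ames and mouse lymphoma L5178Y assays, with and without a rat liver metabolic activation system.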

[5] = tested on: Salmonella typhimurium; experiment: Genotoxicity in Salmonella typhimurium by Ames assay in presence of rat liver metabolic activation system; type: toxicity, organism-based; settings: salmonella enterica subsp. enterica serovar typhimurium; how it was run: as §2
[6] = tested on: Salmonella typhimurium; experiment: Genotoxicity in Salmonella typhimurium by Ames assay; type: toxicity, organism-based; settings: salmonella enterica subsp. enterica serovar typhimurium; how it was run: as §2
[7] = tested on: Cavia porcellus; experiment: Bronchodilatory activity in guinea pig assessed as duration of action of inhibition of histamine-induced bronchoconstriction at 10 times EC90 administered via nebulization 2 mins prior to histamine challenge; type: functional
How it was run: (§3)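 Conscious guinea pigs, n = 24 per group, given test agonist as a nebulized solution in dimethylacetamide–saline vehicle (2 min nebulization) before histamine (10 mM, nebulized 1.3 min) in a whole-body plethysmograph. PenH recorded for 15 min as index of airway obstruction. Dose expressed as nebulizer concentration; duration taken as time to 50% recovery.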

[8] = tested on: Cavia porcellus; experiment: Bronchodilatory activity in guinea pig assessed as duration of action of inhibition of histamine-induced bronchoconstriction at EC90 administered via nebulization 2 mins prior to histamine challenge; type: functional; how it was run: as §3
[9] = tested on: Cavia porcellus; experiment: Bronchodilatory activity in guinea pig assessed as inhibition of histamine-induced bronchoconstriction administered via nebulization 2 mins prior to histamine challenge relative to salmeterol acetate; type: functional
How it was run: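 Conscious guinea pigs (n = 24 per group) in a whole-body plethysmograph; agonist given by 2 min nebulization before challenge with nebulized histamine (10 mM, 1.3 min). Enhanced pause (PenH) was recorded for 15 min as the index of airway obstruction. Potency was expressed as EC90 by nebulizer concentration and compared with salmeterol acetate.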

[10] = tested on: Cavia porcellus; experiment: Bronchodilatory activity in guinea pig assessed as inhibition of histamine-induced bronchoconstriction administered via nebulization 2 mins prior to histamine challenge; type: functional; how it was run: as §3
[11] = Binding affinity to guinea pig sigma receptor; set-up: species or system Cavia porcellus
[12] = target: 5-hydroxytryptamine receptor 1B (Homo sapiens, UniProt P28222); experiment: Binding affinity to human 5HT1B receptor
Chain of 5-hydroxytryptamine receptor 1B (P28222 whole entry): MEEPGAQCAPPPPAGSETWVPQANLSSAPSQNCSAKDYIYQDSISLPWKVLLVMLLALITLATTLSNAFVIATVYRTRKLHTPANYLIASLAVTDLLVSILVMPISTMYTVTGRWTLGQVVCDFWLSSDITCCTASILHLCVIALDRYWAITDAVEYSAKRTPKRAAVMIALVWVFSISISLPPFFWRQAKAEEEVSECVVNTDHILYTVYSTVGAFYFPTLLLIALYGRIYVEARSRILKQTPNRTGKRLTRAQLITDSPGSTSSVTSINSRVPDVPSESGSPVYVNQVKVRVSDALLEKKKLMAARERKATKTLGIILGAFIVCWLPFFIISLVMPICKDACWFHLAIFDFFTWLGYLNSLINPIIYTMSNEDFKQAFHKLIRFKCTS

[13] = tested on: Hepatocyte; experiment: Drug metabolism in human hepatocytes assessed as metabolite M10 formation at 12.5 uM after 2 hrs by LC-MS/MS analysis; type: ADME, cell-based
How it was run: (§4)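 Human hepatocytes incubated with substrate at 12.5 μM for 2 h. Products characterized by LC–MS/MS on a C18 column, 5–95% acetonitrile gradient in water with 0.1% formic acid over 8 min. Metabolites numbered by elution order. Abundance is semiquantitative from peak heights (low/medium/high), assuming equal analyte response.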

[14] = tested on: Hepatocyte; experiment: Drug metabolism in human hepatocytes assessed as metabolite M12 formation at 12.5 uM after 2 hrs by LC-MS/MS analysis; type: ADME, cell-based; how it was run: as §4
[15] = tested on: Hepatocyte; experiment: Drug metabolism in human hepatocytes assessed as metabolite M13 formation at 12.5 uM after 2 hrs by LC-MS/MS analysis; type: ADME, cell-based; how it was run: as §4
[16] = tested on: Hepatocyte; experiment: Drug metabolism in human hepatocytes assessed as metabolite M15 formation at 12.5 uM after 2 hrs by LC-MS/MS analysis; type: ADME, cell-based; how it was run: as §4
[17] = tested on: Hepatocyte; experiment: Drug metabolism in human hepatocytes assessed as metabolite M2 formation at 12.5 uM after 2 hrs by LC-MS/MS analysis; type: ADME, cell-based; how it was run: as §4
[18] = tested on: Hepatocyte; experiment: Drug metabolism in human hepatocytes assessed as metabolite M1 formation at 12.5 uM after 2 hrs by LC-MS/MS analysis; type: ADME, cell-based; how it was run: as §4
[19] = Drug metabolism in human hepatocytes at 1 uM after 2 hrs by LC-MS/MS analysis; type: ADME, cell-based, Hepatocyte; settings: read-out: Drug metabolism
How it was run: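 Human hepatocytes incubated with substrate at 1 μM for 2 h; percentage turnover of parent determined.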

[20] = tested on: Liver microsome; experiment: Clearance in dog liver microsomes; type: ADME, Canis lupus familiaris
How it was run: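 Compound incubated with liver microsomes; in vitro metabolic clearance expressed as (mL/min)/g liver.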

[21] = Ratio of drug uptake from blood to plasma in human; type: ADME
How it was run: (§5)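 In vitro partitioning of the compound into the cellular fraction of rat, dog and human blood, reported as the blood:plasma ratio.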

[22] = Ratio of drug uptake from blood to plasma in rat; type: ADME; how it was run: as §5
[23] = Plasma protein binding in human; type: ADME, cell-free; settings: read-out: PPB (converted)
[24] = Plasma protein binding in dog; type: ADME, cell-free, Canis lupus familiaris; settings: read-out: PPB (converted)
[25] = Plasma protein binding in guinea pig; type: ADME, cell-free, Cavia porcellus; settings: read-out: PPB (converted)
[26] = target: T1, Cytochrome P450 3A4 (Homo sapiens, UniProt P08684); experiment: Inhibition of human CYP3A4 expressed in Escherichia coli using 7-benzyloxyquinoline as substrate; type: ADME
T1 sequence (P08684 whole entry, canonical isoform): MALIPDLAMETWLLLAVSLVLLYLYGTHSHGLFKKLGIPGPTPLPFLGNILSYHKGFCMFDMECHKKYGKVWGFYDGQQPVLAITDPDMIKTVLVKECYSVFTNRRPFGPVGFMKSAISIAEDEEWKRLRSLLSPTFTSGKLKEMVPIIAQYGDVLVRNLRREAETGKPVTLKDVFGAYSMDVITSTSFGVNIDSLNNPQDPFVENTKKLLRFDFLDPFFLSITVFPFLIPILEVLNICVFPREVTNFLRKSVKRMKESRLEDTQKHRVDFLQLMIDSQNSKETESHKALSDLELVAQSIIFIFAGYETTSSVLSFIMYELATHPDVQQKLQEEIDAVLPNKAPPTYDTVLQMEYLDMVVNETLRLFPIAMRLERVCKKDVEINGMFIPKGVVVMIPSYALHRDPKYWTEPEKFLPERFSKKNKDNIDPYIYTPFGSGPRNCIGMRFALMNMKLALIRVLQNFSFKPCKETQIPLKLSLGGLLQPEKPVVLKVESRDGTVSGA
How it was run: (§6)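 Human CYP isoforms expressed in E. coli; IC50 from n = 3. Probe substrates diethoxyfluorescein and 7-benzyloxyquinoline are stated for CYP3A4.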

[27] = target: T1, Cytochrome P450 3A4; experiment: Inhibition of human CYP3A4 expressed in Escherichia coli using diethoxyfluorescein as substrate; type: ADME; how it was run: as §6
[28] = target: Cytochrome P450 2D6 (Homo sapiens, UniProt P10635); experiment: Inhibition of human CYP2D6 expressed in Escherichia coli; type: ADME; how it was run: as §6
Chain of Cytochrome P450 2D6 (P10635 whole entry): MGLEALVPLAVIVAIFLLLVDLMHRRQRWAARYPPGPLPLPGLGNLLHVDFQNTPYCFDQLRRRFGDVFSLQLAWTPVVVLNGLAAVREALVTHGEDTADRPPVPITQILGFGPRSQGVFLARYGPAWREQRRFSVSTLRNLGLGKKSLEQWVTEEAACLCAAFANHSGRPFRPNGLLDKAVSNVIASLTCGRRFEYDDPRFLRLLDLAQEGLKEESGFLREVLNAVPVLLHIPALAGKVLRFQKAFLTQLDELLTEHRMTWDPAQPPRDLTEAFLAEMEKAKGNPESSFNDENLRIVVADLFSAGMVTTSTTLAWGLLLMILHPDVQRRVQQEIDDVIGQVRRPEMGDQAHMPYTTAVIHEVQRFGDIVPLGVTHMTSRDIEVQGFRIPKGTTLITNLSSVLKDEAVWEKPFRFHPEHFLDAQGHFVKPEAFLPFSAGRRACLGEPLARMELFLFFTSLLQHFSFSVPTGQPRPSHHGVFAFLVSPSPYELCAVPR

[29] = target: Cytochrome P450 2C9 (Homo sapiens, UniProt P11712); experiment: Inhibition of human CYP2C9 expressed in Escherichia coli; type: ADME; how it was run: as §6
Chain of Cytochrome P450 2C9 (P11712 whole entry): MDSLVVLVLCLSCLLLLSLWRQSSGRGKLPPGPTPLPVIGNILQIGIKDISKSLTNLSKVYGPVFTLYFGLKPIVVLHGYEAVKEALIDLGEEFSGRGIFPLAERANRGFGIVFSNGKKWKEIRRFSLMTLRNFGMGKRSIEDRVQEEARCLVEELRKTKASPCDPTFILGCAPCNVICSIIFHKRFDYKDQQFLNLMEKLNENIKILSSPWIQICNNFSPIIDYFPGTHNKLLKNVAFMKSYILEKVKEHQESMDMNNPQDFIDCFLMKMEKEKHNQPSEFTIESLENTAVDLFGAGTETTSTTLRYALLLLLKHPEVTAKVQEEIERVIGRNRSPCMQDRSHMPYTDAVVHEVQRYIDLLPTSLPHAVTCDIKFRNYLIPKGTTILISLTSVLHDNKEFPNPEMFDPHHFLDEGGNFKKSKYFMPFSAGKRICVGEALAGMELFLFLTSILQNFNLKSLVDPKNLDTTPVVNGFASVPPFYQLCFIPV

[30] = target: Cytochrome P450 2C19 (Homo sapiens, UniProt P33261); experiment: Inhibition of human CYP2C19 expressed in Escherichia coli; type: ADME; how it was run: as §6
Chain of Cytochrome P450 2C19 (P33261 whole entry): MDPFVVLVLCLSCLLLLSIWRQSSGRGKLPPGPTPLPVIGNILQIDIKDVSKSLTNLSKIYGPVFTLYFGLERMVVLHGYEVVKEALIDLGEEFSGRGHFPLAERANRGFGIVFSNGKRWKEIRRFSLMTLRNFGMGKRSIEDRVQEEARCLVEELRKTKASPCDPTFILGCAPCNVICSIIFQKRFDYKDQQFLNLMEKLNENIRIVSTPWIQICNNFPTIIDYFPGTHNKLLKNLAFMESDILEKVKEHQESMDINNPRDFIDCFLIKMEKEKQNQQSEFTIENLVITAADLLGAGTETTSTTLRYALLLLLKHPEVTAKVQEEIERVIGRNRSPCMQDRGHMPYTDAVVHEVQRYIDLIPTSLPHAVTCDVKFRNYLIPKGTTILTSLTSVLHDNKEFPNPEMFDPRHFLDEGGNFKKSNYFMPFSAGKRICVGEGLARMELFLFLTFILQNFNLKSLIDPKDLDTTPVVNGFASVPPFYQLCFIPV

[31] = tested on: Rattus norvegicus; experiment: Clearance in Han Wistar rat at 0.25 mg/kg, iv up to 7 hrs by LC-MS/MS analysis relative to liver blood flow; type: ADME, organism-based; set-up: dose 0.25 mg/kg, route intravenous; settings: in vivo; how it was run: as §1
[32] = Oral absorption in Han Wistar rat at 2 mg/kg up to 7 hrs by LC-MS/MS analysis; type: ADME, organism-based; set-up: dose 2 mg/kg; settings: in vivo, read-out: Fa
How it was run: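 Rat oral absorption from hepatic portal vein plasma, corrected for systemic circulation levels, after β-glucuronidase treatment of samples (deconjugated HPV model). Expressed as h·ng/mL.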

[33] = Oral bioavailability in beagle dog at 0.25 mg/kg up to 8 hrs by LC-MS/MS analysis; type: ADME, organism-based, Canis lupus familiaris; settings: in vivo
How it was run: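 Beagle dogs dosed 0.25 mg/kg orally, with 0.05 mg/kg iv reference arm; plasma collected at various time points up to 8 h postdose.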

[34] = Half life in beagle dog at 0.05 mg/kg, iv up to 8 hrs by LC-MS/MS analysis; type: ADME, organism-based, Canis lupus familiaris; set-up: dose 0.05 mg/kg, route intravenous; settings: in vivo
How it was run: (§7)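 Beagle dogs dosed 0.05 mg/kg intravenously; plasma collected at various time points up to 8 h postdose.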

[35] = Plasma clearance in beagle dog at 0.05 mg/kg, iv up to 8 hrs by LC-MS/MS analysis; type: ADME, organism-based, Canis lupus familiaris; set-up: dose 0.05 mg/kg, route intravenous; how it was run: as §7
[36] = Half life in Han Wistar rat at 0.25 mg/kg, iv up to 7 hrs by LC-MS/MS analysis; type: ADME, organism-based; set-up: dose 0.25 mg/kg, route intravenous; settings: in vivo; how it was run: as §1
[37] = Oral bioavailability in Han Wistar rat at 2 mg/kg up to 7 hrs by LC-MS/MS analysis; type: ADME, organism-based; settings: in vivo

Structure (SMILES): CC(=O)O.O=S(=O)(c1cccc(CCCCOCCCCCCNC[C@H](O)c2ccc(O)c(CO)c2)c1)C1CCCC1
- clearance [1]: 53 mL/min/kg
- EC50 [2]: 794 nM
- EC50 [3]: 2 nM
- Activity [4]: Non-toxic
- Activity [5]: Non-toxic
- Activity [6]: Non-toxic
- Time [7]: >24 h
- Time [8]: 20 h
- fold change (FC) [9]: 5
- EC90 [10]: 10 µM
- pIC50 [11]: 6.8
- IC50 [12]: 100 nM
- Drug metabolism [13]: Active
- Drug metabolism [14]: Active
- Drug metabolism [15]: Active
- Drug metabolism [16]: Active
- Drug metabolism [17]: Active
- Drug metabolism [18]: Active
- metabolised at 2 h, 1 µM [19]: 90%
- CLH [20]: 5 mL/min/g
- blood plasma ratio [21]: 0.65
- blood plasma ratio [22]: 1.3
- fraction unbound [23]: 0.02
- fraction unbound [24]: 0.03
- fraction unbound [25]: 0.03
- IC50 [26]: 3.8 µM
- IC50 [27]: 1600 nM
- IC50 [28]: 6.4 µM
- IC50 [29]: > 10 µM
- IC50 [30]: > 10 µM
- CL [31]: 62%
- AUC at 7 h [32]: 15.9 ng·h/mL
- bioavailability [33]: 3%
- half-life [34]: 24 min
- clearance [35]: 3.7 mL/min/kg
- half-life [36]: 30 min
- bioavailability [37]: < 2%
